# Measurements reported in ChEMBL document CHEMBL3098028, “Synthesis and in vitro and in vivo pharmacological evaluation of new 4-aminoquinoline-based compounds” (ACS Med Chem Lett, 2013).
# Tests used:
# Cytochrome P450 2D6 = Cytochrome P450 2D6 (Homo sapiens, UniProt P10635); experiment: Inhibition of CYP2D6 in human liver microsomes assessed as bufuralol 1'-hydroxylation after 20 mins by LC-MS/MS analysis; assay type: ADME
# Plasmodium falciparum [1] = experiment: Antiplasmodial activity against chloroquine-sensitive Plasmodium falciparum 3D7 after 24 hrs by [3H]hypoxanthine incorporation assay; assay type: functional, organism-based
# In short: (§1)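 Antiplasmodial testing was done at the Swiss Tropical and Public Health Institute. Chloroquine, the reference drug, was tested as its diphosphate salt.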
# Plasmodium falciparum [2] = experiment: Antiplasmodial activity against chloroquine-resistant Plasmodium falciparum K1 after 24 hrs by [3H]hypoxanthine incorporation assay; assay type: functional, organism-based; in short: as §1
# Liver microsome [3] = experiment: Drug metabolism in rat liver microsomes assessed as 4-(2-((1-tert-butyl-1H-tetrazol-5-yl)(4-chlorophenyl)methylamino)ethylamino)-7-chloroquinoline 1-oxide level at 5 uM after 1 hr by LC-MS/MS analysis; assay type: ADME
# Mus musculus [4] = experiment: AUC (0 to infinity) in C57BL/6 mouse at 5 mg/kg, iv; assay type: ADME, organism-based, Plasma; parameters: dose 5 mg/kg, route intravenous, time infinity; conditions: in vivo
# In short: (§2)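 Healthy male C57/BL6 mice received a single intravenous dose (2.5 or 5.0 mg/kg) or oral dose (20 or 40 mg/kg). Plasma concentrations were followed over time to give AUC0-∞ in min·μmol/L, alongside t1/2, CL, Vd, Vss, Cmax, Tmax and oral bioavailability. Values are means of five animals.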
# Liver microsome [5] = experiment: Drug metabolism in rat liver microsomes assessed as 2-(5-((4-chlorophenyl)(2-(7-chloroquinolin-4-ylamino)ethylamino)methyl)-1H-tetrazol-1-yl)-2-methylpropan-1-ol level at 5 uM after 1 hr by LC-MS/MS analysis; assay type: ADME
# Liver microsome [6] = experiment: Drug metabolism in human liver microsomes assessed as 4-(2-((1-tert-butyl-1H-tetrazol-5-yl)(4-chlorophenyl)methylamino)ethylamino)-7-chloroquinoline 1-oxide level at 5 uM after 1 hr by LC-MS/MS analysis; assay type: ADME
# Mus musculus [7] = experiment: AUC (0 to infinity) in C57BL/6 mouse at 2.5 mg/kg, iv; assay type: ADME, organism-based, Plasma; parameters: time infinity, dose 2.5 mg/kg, route intravenous; conditions: in vivo; in short: as §2
# Cytochrome P450 3A4 = Cytochrome P450 3A4 (Homo sapiens, UniProt P08684); experiment: Inhibition of CYP3A4 in human liver microsomes assessed as midazolam 1'-hydroxylation and testosterone 6beta-hydroxylation after 20 mins by LC-MS/MS analysis; assay type: ADME
# Mus musculus [8] = experiment: AUC (0 to infinity) in C57BL/6 mouse at 40 mg/kg, po; assay type: ADME, organism-based, Plasma; parameters: time infinity, dose 40 mg/kg, route oral; conditions: in vivo; in short: as §2
# Plasmodium falciparum [9] = experiment: Antiplasmodial activity against chloroquine-resistant Plasmodium falciparum W2 after 24 hrs by [3H]hypoxanthine incorporation assay; assay type: functional, organism-based; in short: as §1
# Chain of Cytochrome P450 2D6 (P10635 whole entry): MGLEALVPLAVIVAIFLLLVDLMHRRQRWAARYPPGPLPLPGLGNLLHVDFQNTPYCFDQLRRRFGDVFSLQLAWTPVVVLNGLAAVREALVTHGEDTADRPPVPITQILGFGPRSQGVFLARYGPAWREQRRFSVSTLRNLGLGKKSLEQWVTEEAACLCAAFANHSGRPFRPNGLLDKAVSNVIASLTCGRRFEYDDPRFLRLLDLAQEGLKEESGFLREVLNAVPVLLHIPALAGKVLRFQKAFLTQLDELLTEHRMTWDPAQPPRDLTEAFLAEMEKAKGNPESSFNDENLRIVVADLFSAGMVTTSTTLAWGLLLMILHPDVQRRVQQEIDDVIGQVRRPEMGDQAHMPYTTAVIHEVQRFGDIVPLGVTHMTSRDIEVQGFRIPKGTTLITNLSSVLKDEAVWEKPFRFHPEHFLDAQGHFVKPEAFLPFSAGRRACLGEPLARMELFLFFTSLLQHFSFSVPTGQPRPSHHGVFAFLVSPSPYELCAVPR
# Chain of Cytochrome P450 3A4 (P08684 whole entry): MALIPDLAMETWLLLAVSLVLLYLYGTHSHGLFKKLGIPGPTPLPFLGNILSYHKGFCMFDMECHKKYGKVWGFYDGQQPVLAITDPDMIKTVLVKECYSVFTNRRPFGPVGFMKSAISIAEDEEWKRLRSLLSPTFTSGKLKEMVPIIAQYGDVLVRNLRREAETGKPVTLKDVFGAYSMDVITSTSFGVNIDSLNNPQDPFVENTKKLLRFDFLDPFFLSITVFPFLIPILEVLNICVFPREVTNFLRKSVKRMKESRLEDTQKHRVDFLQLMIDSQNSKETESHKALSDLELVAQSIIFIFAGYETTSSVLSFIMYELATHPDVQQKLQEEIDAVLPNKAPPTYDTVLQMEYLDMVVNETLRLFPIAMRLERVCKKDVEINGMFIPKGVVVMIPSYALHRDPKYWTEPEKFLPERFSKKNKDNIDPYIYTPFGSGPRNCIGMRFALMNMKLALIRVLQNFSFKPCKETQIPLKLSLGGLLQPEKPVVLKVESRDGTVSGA
smiles,measurement,setting,value
CC(C)(C)n1nnnc1C(NCCNc1ccnc2cc(Cl)ccc12)c1ccc(Cl)cc1 (stereo unspecified),IC50,Cytochrome P450 2D6,4000 nM
same,IC50,Plasmodium falciparum [1],2 nM
same,IC50,Plasmodium falciparum [2],1 nM
same,Drug metabolism,Liver microsome [3],Active
same,AUC,Mus musculus [4],221 µmol·min/L
same,Drug metabolism,Liver microsome [5],Active
same,Drug metabolism,Liver microsome [6],Active
same,AUC,Mus musculus [7],107 µmol·min/L
same,IC50,Cytochrome P450 3A4,80 nM
same,AUC,Mus musculus [8],541 µmol·min/L
same,IC50,Plasmodium falciparum [9],25.5 nM
